According to ChEMBL document CHEMBL1123616, “Thromboxane synthase inhibitors. Synthesis and pharmacological activity of (R)-, (S)-, and (+/-)-2,2-dimethyl-6-[2-(1H-imidazol-1-yl)-1-[[(4-methoxyphenyl)- methoxy]methyl]ethoxy]hexanoic acids” (J Med Chem, 1987):

Columns and labels:
Assay type in all cases: functional
[1] = test system: Cavia porcellus; test: Inhibition of Collagen-induced Thromboxane (TXB2) in guinea pig whole blood ex vivo by oral 30 mg/kg administration of test compound.
Summary of the method: (§1)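 Male Dunkin-Hartley guinea pigs (300-350 g), fasted overnight, dosed orally by gavage in 50% PEG 400/50% carboxymethylcellulose vehicle. Pentobarbitone anaesthesia 10 min before bleed at 1 h post-dose. Aortic blood was taken into citrate and stirred at 37 °C. Collagen (10 μg/mL) was added and incubated 5 min, then stopped with indomethacin. Plasma TxB2 was measured by RIA and normalized to 5.0×10^8 platelets/mL. Groups of ≥4 animals.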

[2] = test system: Cavia porcellus; test: Inhibition of Collagen-induced serum Thromboxane (TXB2) in guinea pig whole blood ex vivo after 30 mg/kg oral administration of compound.; summary of the method: as §1
[3] = test system: Cavia porcellus; test: Inhibition of Collagen-induced Thromboxane (TXB2) in guinea pig whole blood ex vivo after 1 hr of 30 mg/kg oral administration of compound.; summary of the method: as §1
[4] = target: T1, Thromboxane-A synthase (Homo sapiens, UniProt P24557); test: Inhibition of Thromboxane B2 formation in collagen-stimulated human platelets in platelet rich plasma.
T1 sequence (P24557 whole entry): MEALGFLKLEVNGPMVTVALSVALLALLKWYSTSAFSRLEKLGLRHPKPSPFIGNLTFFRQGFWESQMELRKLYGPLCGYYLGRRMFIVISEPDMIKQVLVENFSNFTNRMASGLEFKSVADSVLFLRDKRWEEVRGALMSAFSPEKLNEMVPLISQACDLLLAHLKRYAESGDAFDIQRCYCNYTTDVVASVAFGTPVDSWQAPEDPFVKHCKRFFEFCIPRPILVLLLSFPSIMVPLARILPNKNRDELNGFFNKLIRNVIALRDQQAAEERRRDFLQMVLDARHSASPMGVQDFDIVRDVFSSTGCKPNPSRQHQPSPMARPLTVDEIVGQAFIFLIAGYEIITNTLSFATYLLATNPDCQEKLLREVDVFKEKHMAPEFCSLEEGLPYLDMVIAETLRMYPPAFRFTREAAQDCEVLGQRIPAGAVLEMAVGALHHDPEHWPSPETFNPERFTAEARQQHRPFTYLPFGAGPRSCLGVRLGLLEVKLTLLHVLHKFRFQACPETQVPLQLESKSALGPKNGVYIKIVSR

[5] = test system: Cavia porcellus; test: Inhibition of Collagen-induced Thromboxane (TXB2) in guinea pig whole blood ex vivo after 1 hr of 30 mg/kg oral administration of compound; summary of the method: as §1
[6] = test system: Cavia porcellus; test: Inhibition of Collagen-induced serum Thromboxane (TXB2) generation in guinea pig whole blood ex vivo after 10 mg/kg oral administration of compound.; summary of the method: as §1
[7] = test system: Cavia porcellus; test: Inhibition of Collagen-induced Thromboxane (TXB2) generation in guinea pig whole blood ex vivo by oral 10 mg/kg administration of test compound.; summary of the method: as §1
[8] = test system: Cavia porcellus; test: Dose-related effect was determined 1 hr after oral administration in guinea pig and expressed as ED50 value; summary of the method: as §1
[9] = test system: Cavia porcellus; test: Inhibition of Collagen-induced serum Thromboxane (TXB2) in guinea pig whole blood ex vivo after 10 mg/kg oral administration of compound.; summary of the method: as §1
[10] = test system: Cavia porcellus; test: Inhibition of Collagen-induced Thromboxane (TXB2) in guinea pig whole blood ex vivo after 1 hr of 10 mg/kg oral administration of compound.; summary of the method: as §1

SMILES | Thromboxane B2 (TxB2) [1] [pg 0.1ml-1 500x10^3] | inhibition in vivo at 30 mg/kg [2] [%] | IC50 [4] [µM] | other results
CCOC(=O)C(C)(C)CCCCOC(COCc1ccc(OC)cc1)Cn1ccnc1 (stereo unspecified) | 55 | 97 | 17.6 | ED50 [3]: 6.7 mg/kg
COc1ccc(COCC(Cn2ccnc2)OCCCCCC(=O)O)cc1 (stereo unspecified) | 130 | 82 | 0.56 | ED50 [3]: 10.5 mg/kg
COc1ccc(COCC(Cn2ccnc2)OCCCCC(=O)O)cc1 (stereo unspecified) | 1047 | 43 | 0.73 | 
CCOC(=O)CCCCCOC(COCc1ccc(OC)cc1)Cn1ccnc1 (stereo unspecified) | 750 | 63 | 0.12 | ED50 [5]: 13.5 mg/kg
CCOC(=O)CCCCCCC(COCc1ccc(OC)cc1)Cn1ccnc1 (stereo unspecified) | 683 | 53 | 1 | 
COc1ccc(COC[C@@H](Cn2ccnc2)OCCCCC(C)(C)C(=O)O)cc1 | 572 | 71 | 0.42 | ED50 [3]: 12 mg/kg
COc1ccc(COC[C@H](Cn2ccnc2)OCCCCC(C)(C)C(=O)O)cc1 |  |  | 0.036 | inhibition in vivo at 10 mg/kg [6]: 95%; Thromboxane B2 (TxB2) [7]: 61.9 pg 0.1ml-1 500x10^3; ED50 [8]: 1.4 mg/kg
COc1ccc(COCC(Cn2ccnc2)OCCCCCCC(C)(C)C(=O)O)cc1 (stereo unspecified) |  |  | > 20 | 
COc1ccc(COCC(Cn2ccnc2)OCCCCCCC(=O)O)cc1 (stereo unspecified) | 923 | 25 | 1.89 | 
COc1ccc(COCC(Cn2ccnc2)OCCC/C=C/C(=O)O)cc1 (stereo unspecified) | 1302 | 4 | 8.33 | 
CCOC(=O)CCCCOC(COCc1ccc(OC)cc1)Cn1ccnc1 (stereo unspecified) | 2018 | -11 | 0.75 | 
CCOC(=O)CCCCCCOC(COCc1ccc(OC)cc1)Cn1ccnc1 (stereo unspecified) | 2720 | 33 | 4 | 
COc1ccc(COCC(CCCCCCC(=O)O)Cn2ccnc2)cc1 (stereo unspecified) | 1620 | -18 | 1.43 | 
CCOC(=O)CCC/C=C/CC(COCc1ccc(OC)cc1)Cn1ccnc1 (stereo unspecified) | 1265 | 23 | 0.39 | 
CCOC(=O)/C=C/CCCOC(COCc1ccc(OC)cc1)Cn1ccnc1 (stereo unspecified) |  |  | 10 | 
COc1ccc(COCC(Cn2ccnc2)OCCCCC(C)(C)C(=O)O)cc1 (racemic) | 153 | 87 | 0.12 | ED50 [3]: 3.4 mg/kg
O=C(O)c1ccc(OCCn2ccnc2)cc1 [DAZOXIBEN] | 674 | 54 |  | ED50 [3]: 9.3 mg/kg
COc1ccc2c(c1)c(CC(=O)O)c(C)n2C(=O)c1ccc(Cl)cc1 [INDOMETHACIN] |  |  |  | Thromboxane B2 (TxB2) [7]: 27 pg 0.1ml-1 500x10^3; inhibition in vivo at 10 mg/kg [9]: 99%; ED50 at 10 mg/kg [10]: < 10 mg/kg
